Data: EPA's CvTdb concentration-time database

Experiments:
Rat [1] = assay: concentration in plasma after dosing; conditions: 0.2 h; dosed: 2-Methyltetrahydrofuran; 40 mg/kg; iv; Male; Harlan Sprague Dawley
Rat [2] = assay: concentration in plasma after dosing; conditions: 4 h; dosed: 2-Methyltetrahydrofuran; 40 mg/kg; iv; Female; Harlan Sprague Dawley
Rat [3] = assay: concentration in brain after dosing; conditions: 1.5 h; dosed: 2-Methyltetrahydrofuran; 40 mg/kg; iv; Male; Harlan Sprague Dawley
Rat [4] = assay: concentration in plasma after dosing; conditions: 1.5 h; dosed: 2-Methyltetrahydrofuran; 40 mg/kg; iv; Male; Harlan Sprague Dawley
Rat [5] = assay: concentration in plasma after dosing; conditions: 2 min; dosed: 2-Methyltetrahydrofuran; 40 mg/kg; iv; Male; Harlan Sprague Dawley
Rat [6] = assay: concentration in liver after dosing; conditions: 6 h; dosed: Fluorotelomer alcohol 8+2; 80 mg/kg; oral; Female; Harlan Sprague Dawley
Rat [7] = assay: concentration in liver after dosing; conditions: 0.5 h; dosed: Fluorotelomer alcohol 8+2; 80 mg/kg; oral; Female; Harlan Sprague Dawley
Rat [8] = assay: concentration in brain after dosing; conditions: 6 h; dosed: Fluorotelomer alcohol 8+2; 24 mg/kg; oral; Male; Harlan Sprague Dawley
Rat [9] = assay: concentration in kidney after dosing; conditions: 12 h; dosed: Fluorotelomer alcohol 8+2; 24 mg/kg; oral; Male; Harlan Sprague Dawley
Rat [10] = assay: concentration in plasma after dosing; conditions: 3 h; dosed: 678-39-7; 12 mg/kg; iv; Male; F344
Rat [11] = assay: concentration in plasma after dosing; conditions: 192 h; dosed: Fluorotelomer alcohol 8+2; 24 mg/kg; oral; Male; Harlan Sprague Dawley
Rat [12] = assay: concentration in plasma after dosing; conditions: dosed: 678-39-7, 40 mg/kg, iv, Female, Harlan Sprague-Dawley
Rat [13] = assay: concentration in plasma after dosing; conditions: 15 h; dosed: Gemfibrozil; 4.29 mg/kg; oral; Male; Sprague-Dawley
Rat [14] = assay: concentration in plasma after dosing; conditions: 24 h; dosed: Gemfibrozil; 50 mg/kg; oral; Male; Sprague-Dawley
Rat [15] = assay: concentration in plasma after dosing; conditions: 0.5 h; dosed: Gemfibrozil; 50 mg/kg; oral; Male; Sprague-Dawley
Rat [16] = assay: concentration in plasma after dosing; conditions: 0.25 h; dosed: Gemfibrozil; 100 mg/kg; oral; Male; Sprague-Dawley
Rat [17] = assay: concentration in brain after dosing; conditions: 1 h; dosed: Perfluorohexanoic Acid; 80 mg/kg; oral; Male; Harlan Sprague Dawley
Rat [18] = assay: concentration in plasma after dosing; conditions: 1.5 h; dosed: Perfluorohexanoic Acid; 40 mg/kg; iv; Male; F344
Rat [19] = assay: concentration in plasma after dosing; conditions: 3 h; dosed: Perfluorohexanoic Acid; 80 mg/kg; oral; Male; Harlan Sprague Dawley
Rat [20] = assay: concentration in plasma after dosing; conditions: 0.5 h; dosed: Perfluorohexanoic Acid; 80 mg/kg; oral; Male; Harlan Sprague Dawley
Rat [21] = assay: concentration in plasma after dosing; conditions: dosed: Perfluorohexanoic Acid, 40 mg/kg, oral, Male, Harlan Sprague Dawley
Rat [22] = assay: concentration in kidney after dosing; conditions: 1 h; dosed: Perfluorohexanoic Acid; 80 mg/kg; oral; Female; Harlan Sprague Dawley
Rat [23] = assay: concentration in liver after dosing; conditions: 6 h; dosed: Perfluorohexanoic Acid; 80 mg/kg; oral; Male; Harlan Sprague Dawley
Rat [24] = assay: concentration in brain after dosing; conditions: 3360 h; dosed: Perfluorooctane Sulfonate; 20 mg/kg; oral; Male; Harlan Sprague Dawley
Rat [25] = assay: concentration in liver after dosing; conditions: 1848 h; dosed: Perfluorooctane Sulfonate; 2 mg/kg; oral; Female; Harlan Sprague Dawley
Rat [26] = assay: concentration in kidney after dosing; conditions: 6 h; dosed: Perfluorooctane Sulfonate; 2 mg/kg; oral; Female; Harlan Sprague Dawley
Rat [27] = assay: concentration in plasma after dosing; conditions: dosed: Perfluorooctane Sulfonate, 2 mg/kg, iv, Female, Harlan Sprague-Dawley
Rat [28] = assay: concentration in liver after dosing; conditions: 24 h; dosed: Perfluorooctane Sulfonate; 2 mg/kg; oral; Female; Harlan Sprague Dawley
Rat [29] = assay: concentration in brain after dosing; conditions: 24 h; dosed: Perfluorooctane Sulfonate; 20 mg/kg; oral; Female; F344
Rat [30] = assay: concentration in liver after dosing; conditions: 24 h; dosed: Perfluorooctane Sulfonate; 20 mg/kg; oral; Female; F344
Rat [31] = assay: concentration in brain after dosing; conditions: 1848 h; dosed: Perfluorooctane Sulfonate; 20 mg/kg; oral; Female; F344
Rat [32] = assay: concentration in liver after dosing; conditions: 6 h; dosed: Perfluorooctane Sulfonate; 2 mg/kg; oral; Female; Harlan Sprague Dawley
Rat [33] = assay: concentration in plasma after dosing; conditions: dosed: Perfluorooctane Sulfonate, 2 mg/kg, iv, Male, F344
Rat [34] = assay: concentration in kidney after dosing; conditions: 6 h; dosed: Perfluorooctane Sulfonate; 2 mg/kg; oral; Female; Harlan Sprague Dawley; remark: listed apart in the source
human = assay: concentration in blood after dosing; conditions: dosed: trichloroethylene, 100 ppm, inhalation, duration: 4 hr, person
How it was run: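 Points were largely digitised from plot screenshots with WebPlotDigitizer or otherwise copied from tables, and they remain in the units each source reported. They come from published in vivo toxicokinetic studies and two structured collections. Sampling and analytical methods follow each source and were often not reported.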

Question: For `CC1CCCO1` (stereo unspecified) [2-Methyltetrahydrofuran], which concentration in plasma (Rat [1]) is on record?
Answer: 32200 ng/mL

Question: And the concentration in plasma (Rat [2])?
Answer: 186 ng/mL

Question: And the concentration in brain (Rat [3])?
Answer: 8330 ng/mL

Question: And the concentration in plasma (Rat [4])?
Answer: 14500 ng/mL

Question: And the concentration in plasma (Rat [5])?
Answer: 59400 ng/mL

Question: Which results are given for `O=C(O)CCC(F)(F)C(F)(F)C(F)(F)C(F)(F)C(F)(F)C(F)(F)C(F)(F)F` [Fluorotelomer acid 7+3]?
Answer: concentration in liver (Rat [6]): 7770 ng/g; concentration in liver (Rat [7]): 2020 ng/g; concentration in brain (Rat [8]): 305 ng/g; concentration in kidney (Rat [9]): 751 ng/g; concentration in plasma (Rat [10]): 735 ng/mL; concentration in plasma (Rat [11]): 40.8 ng/mL; concentration in plasma (Rat [12]; 0.75 h): 929 ng/mL; concentration in plasma (Rat [12]; 12 h): 368 ng/mL

Question: How did the concentration in plasma (Rat [13]) turn out when `Cc1ccc(C)c(OCCCC(C)(C)C(=O)O)c1` [Gemfibrozil] was run?
Answer: 131 ng/mL

Question: And the concentration in plasma (Rat [14])?
Answer: 754 ng/mL

Question: And the concentration in plasma (Rat [15])?
Answer: 4640 ng/mL

Question: What about the concentration in plasma (Rat [16]) of the same compound?
Answer: 72300 ng/mL

Question: `O=C(O)C(F)(F)C(F)(F)C(F)(F)C(F)(F)C(F)(F)F` [Perfluorohexanoic Acid] was tested. Which concentration in brain (Rat [17]) did it give?
Answer: 2670 ng/g

Question: What about the concentration in plasma (Rat [18]) of the same compound?
Answer: 8050 ng/mL

Question: What about the concentration in plasma (Rat [19]) of the same compound?
Answer: 76100 ng/mL

Question: And the concentration in plasma (Rat [20])?
Answer: 151000 ng/mL

Question: What about the concentration in plasma (Rat [21]; 5 min) of the same compound?
Answer: 32900 ng/mL

Question: And the concentration in plasma (Rat [21]; 3 h)?
Answer: 56400 ng/mL

Question: What about the concentration in kidney (Rat [22]) of the same compound?
Answer: 76600 ng/g

Question: And the concentration in liver (Rat [23])?
Answer: 9200 ng/g

Question: With `O=S(=O)([O-])C(F)(F)C(F)(F)C(F)(F)C(F)(F)C(F)(F)C(F)(F)C(F)(F)C(F)(F)F` [Perfluorooctane Sulfonate] as the compound, how does the concentration in brain (Rat [24]) read?
Answer: 1260 ng/g

Question: And the concentration in liver (Rat [25])?
Answer: 5940 ng/g

Question: What about the concentration in kidney (Rat [26]) of the same compound?
Answer: 4220 ng/g

Question: What about the concentration in plasma (Rat [27]; 1 h) of the same compound?
Answer: 4460 ng/mL

Question: What about the concentration in plasma (Rat [27]; 192 h) of the same compound?
Answer: 2800 ng/mL

Question: What about the concentration in plasma (Rat [27]; 1704 h) of the same compound?
Answer: 848 ng/mL

Question: And the concentration in liver (Rat [28])?
Answer: 23800 ng/g

Question: What about the concentration in brain (Rat [29]) of the same compound?
Answer: 7400 ng/g

Question: And the concentration in liver (Rat [30])?
Answer: 160000 ng/g

Question: And the concentration in brain (Rat [31])?
Answer: 1910 ng/g

Question: And the concentration in liver (Rat [32])?
Answer: 27200 ng/g

Question: What about the concentration in plasma (Rat [33]; 12 h) of the same compound?
Answer: 4350 ng/mL

Question: What about the concentration in plasma (Rat [33]; 864 h) of the same compound?
Answer: 995 ng/mL

Question: And the concentration in plasma (Rat [33]; 3216 h)?
Answer: 99.5 ng/mL

Question: What about the concentration in kidney (Rat [34]) of the same compound?
Answer: 12700 ng/g

Question: For `ClC=C(Cl)Cl` [trichloroethylene], which concentration in blood (human; 0 h) is on record?
Answer: 13000 nM

Question: What about the concentration in blood (human; 0.17 h) of the same compound?
Answer: 4900 nM

Question: What about the concentration in blood (human; 0.5 h) of the same compound?
Answer: 3280 nM

Question: And the concentration in blood (human; 1 h)?
Answer: 2200 nM

Question: And the concentration in blood (human; 1.5 h)?
Answer: 1680 nM

Question: What about the concentration in blood (human; 2 h) of the same compound?
Answer: 1340 nM

Question: What about the concentration in blood (human; 3 h) of the same compound?
Answer: 1070 nM

Question: What about the concentration in blood (human; 4 h) of the same compound?
Answer: 865 nM

Question: And the concentration in blood (human; 6 h)?
Answer: 583 nM

Question: What about the concentration in blood (human; 8 h) of the same compound?
Answer: 392 nM

Question: And the concentration in blood (human; 10 h)?
Answer: 259 nM
